ChEMBL document CHEMBL5661972, “In vitro biological activity of a novel small-molecule inhibitor of polo-like kinase 1” (Mol Cancer Ther, 2007)

Columns and labels:
NCI-H460 [1] = assay: Induction of cell cycle arrest in human NCI-H460 cells assessed as accumulation of cells at Sub-2N phase at 1 micromol/L incubated for 24 hrs by propidium iodide staining based flow cytometry analysis (reference value: 4.0 %); type: functional; settings: dose 1 µmol/L, at 1 µM
NCI-H460 [2] = assay: Induction of cell cycle arrest in human NCI-H460 cells assessed as accumulation of cells at S phase at 1 micromol/L incubated for 72 hrs by propidium iodide staining based flow cytometry analysis (reference value: 17.8 %); type: functional; settings: dose 1 µmol/L, at 1 µM
Aurora kinase A = molecular target: T1, Aurora kinase A (Homo sapiens, UniProt O14965); assay: Inhibition of Aurora A (unknown origin)
T1 sequence (O14965 whole entry): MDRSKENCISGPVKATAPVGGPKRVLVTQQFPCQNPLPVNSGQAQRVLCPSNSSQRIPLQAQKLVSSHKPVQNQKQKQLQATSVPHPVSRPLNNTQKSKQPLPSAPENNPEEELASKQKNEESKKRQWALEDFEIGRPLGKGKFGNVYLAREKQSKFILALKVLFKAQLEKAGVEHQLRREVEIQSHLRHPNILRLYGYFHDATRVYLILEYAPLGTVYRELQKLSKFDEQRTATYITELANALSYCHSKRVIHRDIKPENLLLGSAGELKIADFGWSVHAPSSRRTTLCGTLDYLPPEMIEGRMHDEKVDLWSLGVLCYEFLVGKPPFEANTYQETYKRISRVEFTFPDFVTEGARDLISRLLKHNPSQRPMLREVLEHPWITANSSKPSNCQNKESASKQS

NCI-H460 [3] = assay: Induction of cell cycle arrest in human NCI-H460 cells assessed as accumulation of cells at G1 phase at 3 micromol/L incubated for 48 hrs by propidium iodide staining based flow cytometry analysis (reference value: 50.9 %); type: functional; settings: dose 3 µmol/L, at 3 µM
NCI-H460 [4] = assay: Induction of cell cycle arrest in human NCI-H460 cells assessed as accumulation of cells at Sub-2N phase at 3 micromol/L incubated for 24 hrs by propidium iodide staining based flow cytometry analysis (reference value: 4.0 %); type: functional; settings: dose 3 µmol/L, at 3 µM
NHDF [5] = assay: Cytotoxicity against human HDF cells assessed as outgrowth of cells at 0.37 to 3.3 micromol/L incubated for 72 hrs by methylene blue staining based analysis; type: toxicity, cell-based; settings: dose 0.37-3.3 µmol/L
Outline: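 HDF seeded at 1,300 and H460 at 600 per well in 96-well plates. After 24 h, exposed to vehicle (0.3% DMSO) or compound at 0.37–30 μmol/L for 72 h. Wells were then washed with PBS and refed with drug-free medium containing gentamicin. Regrowth was followed by methylene blue staining at set time points over 13 days in total.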

NHDF [6] = assay: Induction of cell cycle arrest in human HDF cells assessed as accumulation of cells at G1 phase at 1 micromol/L incubated for 72 hrs by propidium iodide staining based flow cytometry analysis (reference value: 85.6 %); type: toxicity; settings: 1 µM, dose 1 µmol/L
Outline: (§1)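 Cells seeded in six-well plates at densities that keep them in log growth (HDF 120,000, 60,000 or 30,000; H460 100,000, 50,000 or 25,000 per well for 24, 48 or 72 h). Treated with 1 or 3 μmol/L. Floating and adherent cells collected, ethanol-fixed, permeabilized with Triton X-100 and stained with propidium iodide. DNA content read by flow cytometry as % singlet cells.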

[7] = molecular target: Serine/threonine-protein kinase PLK1 (Homo sapiens, UniProt P53350); assay: Inhibition of human PLK1 expressed in baculovirus infected in Trichoplusia ni cells using Biotin-Ahx-SFNDTLDFD as substrate in presence of ATP by TopCount scintillation proximity assay; set-up: species or system Trichoplusia ni cell
Sequence of Serine/threonine-protein kinase PLK1 (P53350 whole entry, the tested form may be a part): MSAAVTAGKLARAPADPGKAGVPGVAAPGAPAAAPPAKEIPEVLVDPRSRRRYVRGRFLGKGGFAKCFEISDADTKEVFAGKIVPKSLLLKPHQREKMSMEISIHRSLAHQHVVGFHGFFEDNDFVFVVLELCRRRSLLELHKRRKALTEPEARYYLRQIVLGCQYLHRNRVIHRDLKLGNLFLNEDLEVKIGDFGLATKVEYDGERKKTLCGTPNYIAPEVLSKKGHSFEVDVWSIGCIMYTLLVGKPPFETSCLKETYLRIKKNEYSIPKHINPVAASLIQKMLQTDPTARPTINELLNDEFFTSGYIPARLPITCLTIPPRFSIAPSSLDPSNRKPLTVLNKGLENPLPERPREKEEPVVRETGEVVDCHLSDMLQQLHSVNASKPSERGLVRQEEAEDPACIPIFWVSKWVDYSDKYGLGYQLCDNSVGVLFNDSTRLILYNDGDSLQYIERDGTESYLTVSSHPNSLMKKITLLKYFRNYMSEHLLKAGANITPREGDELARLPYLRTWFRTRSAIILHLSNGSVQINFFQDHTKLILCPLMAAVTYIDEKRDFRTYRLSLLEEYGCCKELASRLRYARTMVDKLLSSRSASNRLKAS
Outline: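 Baculovirus-expressed PLK1 kinase domain (2 nmol/L) in 25 mmol/L HEPES pH 7.2, 15 mmol/L MgCl2, 1 μmol/L ATP plus [γ-33P]ATP, 1 μmol/L biotinylated peptide substrate, BSA and DTT; 1–1.5 h at 22°C. Stopped with EDTA/streptavidin SPA beads. Signal above EDTA background converted to percent inhibition versus DMSO-only wells.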

[8] = Selectivity ratio of IC50 for cytotoxicity against human HDF cells to IC50 for antiproliferative activity against human HCT-116 cells; type: toxicity, cell-based; settings: HDF cells versus HCT-116 cells
NHDF [9] = assay: Induction of cell cycle arrest in human HDF cells assessed as accumulation of cells at >4N phase at 1 micromol/L incubated for 72 hrs by propidium iodide staining based flow cytometry analysis (reference value: 1.4 %); type: toxicity; settings: 1 µM, dose 1 µmol/L; outline: as §1
NHDF [10] = assay: Induction of cell cycle arrest in human HDF cells assessed as accumulation of cells at >4N phase at 1 micromol/L incubated for 48 hrs by propidium iodide staining based flow cytometry analysis (reference value: 3.0 %); type: toxicity; settings: 1 µM, dose 1 µmol/L; outline: as §1
NHDF [11] = assay: Induction of cell cycle arrest in human HDF cells assessed as accumulation of cells at G2-M phase at 1 micromol/L incubated for 24 hrs by propidium iodide staining based flow cytometry analysis (reference value: 22.6 %); type: toxicity; settings: 1 µM, dose 1 µmol/L; outline: as §1
NHDF [12] = assay: Induction of cell cycle arrest in human HDF cells assessed as accumulation of cells at G2-M phase at 3 micromol/L incubated for 72 hrs by propidium iodide staining based flow cytometry analysis (reference value: 8.2 %); type: toxicity; settings: 3 µM, dose 3 µmol/L; outline: as §1
NHDF [13] = assay: Induction of cell cycle arrest in human HDF cells assessed as accumulation of cells at G2-M phase at 3 micromol/L incubated for 24 hrs by propidium iodide staining based flow cytometry analysis (reference value: 22.6 %); type: toxicity; settings: 3 µM, dose 3 µmol/L; outline: as §1
NHDF [14] = assay: Induction of cell cycle arrest in human HDF cells assessed as accumulation of cells at G2-M phase at 3 micromol/L incubated for 48 hrs by propidium iodide staining based flow cytometry analysis (reference value: 14.3 %); type: toxicity; settings: 3 µM, dose 3 µmol/L; outline: as §1
NCI-H460 [15] = assay: Induction of cell cycle arrest in human NCI-H460 cells assessed as accumulation of cells at >4N phase at 3 micromol/L incubated for 48 hrs by propidium iodide staining based flow cytometry analysis (reference value: 0.9 %); type: functional; settings: dose 3 µmol/L, at 3 µM; outline: as §1
NCI-H460 [16] = assay: Induction of cell cycle arrest in human NCI-H460 cells assessed as accumulation of cells at G1 phase at 1 micromol/L incubated for 24 hrs by propidium iodide staining based flow cytometry analysis (reference value: 45.5 %); type: functional; settings: dose 1 µmol/L, at 1 µM; outline: as §1
NCI-H460 [17] = assay: Induction of cell cycle arrest in human NCI-H460 cells assessed as accumulation of cells at S phase at 3 micromol/L incubated for 24 hrs by propidium iodide staining based flow cytometry analysis (reference value: 23.2 %); type: functional; settings: dose 3 µmol/L, at 3 µM
NHDF [18] = assay: Induction of cell cycle arrest in human HDF cells assessed as accumulation of cells at G1 phase at 1 micromol/L incubated for 48 hrs by propidium iodide staining based flow cytometry analysis (reference value: 72.8 %); type: toxicity; settings: 1 µM, dose 1 µmol/L; outline: as §1
[19] = Cytotoxicity against human HDF cells assessed as inhibition of cell growth; type: toxicity, cell-based; settings: HDF cells (NHDF, human dermal fibroblasts)
Outline: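 Cells grown 3 days in 96-well plates, seeded so vehicle controls stay in log growth (MES-SA/DX5 7,000, MES-SA 6,000, HDF 5,000 per well). Exposed to 3-fold dilutions, 30–0.00152 μmol/L, in medium with 5% FBS, 50 μg/mL gentamicin and 0.3% (v/v) DMSO. HDF medium was low-glucose DMEM; MES-SA lines used McCoy's 5A.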

NCI-H460 [20] = assay: Induction of cell cycle arrest in human NCI-H460 cells assessed as accumulation of cells at Sub-2N phase at 3 micromol/L incubated for 48 hrs by propidium iodide staining based flow cytometry analysis (reference value: 2.5 %); type: functional; settings: dose 3 µmol/L, at 3 µM

Question: Which results are given for `COc1cc2ncn(-c3cc(OCc4ccccc4C(F)(F)F)c(C(N)=O)s3)c2cc1OC` [GW843682X]?
Answer: Activity (NCI-H460 [1]): 11.6%; Activity (NCI-H460 [2]): 2.8%; IC50 (Aurora kinase A): 4.8 µM; Activity (NCI-H460 [3]): 7.5%; Activity (NCI-H460 [4]): 24.1%; Activity (NHDF [5]): Toxic; Activity (NHDF [6]): 66.2%; IC50 [7]: 0.0022 µM; selectivity ratio [8]: 8.8; Activity (NHDF [9]): 3.5%; Activity (NHDF [10]): 6.4%; Activity (NHDF [11]): 27.6%; Activity (NHDF [12]): 52.7%; Activity (NHDF [13]): 65.6%; Activity (NHDF [14]): 61.2%; Activity (NCI-H460 [15]): 35.9%; Activity (NCI-H460 [16]): 27.3%; Activity (NCI-H460 [17]): 8.4%; Activity (NHDF [18]): 55.3%; IC50 [19]: 6.14 µM; Activity (NCI-H460 [20]): 20.3%
